This note sets out measurements from ChEMBL document CHEMBL4680097 (J Med Chem, 2016).

Structures are written as SMILES. Calls of active or inactive are those of the source. No cut-off for these calls is given here.

For assay [1], the target named is T1, Histone deacetylase (Homo sapiens) (UniProt Q13547+O15379+Q9UBN7+Q92769+Q9UQL6+Q8WUI4+Q9BY41+Q96DB2+P56524+Q9UKV0+Q969S8). Kind of assay: Inhibition of HDAC in human HCT-116 cells assessed increase in global histone H3 lysine 9 acetylation at 100 nM incubated for 24 hrs by Western blot analysis. It is filed as cell-based. The method, boiled down: (§1)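 HCT116 cells exposed 24 h at 10 nM, 100 nM or 1 μM; global histone H3 lysine 9 acetylation detected by Western blot.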

For assay [2], the target named is T2, Histone deacetylase 2 (Homo sapiens, UniProt Q92769). The assay can be described thus: Inhibition of recombinant HDAC2 (unknown origin) at 2 uM incubated for 15 mins before substrate addition and measured after 30 to 45 mins by HDAC-Glo substrate. The gist of the method: (§2)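 HDAC isoforms captured from HeLa cell lysate with plate-bound isoform-specific antibodies (lysate 100 µg/mL for HDAC1/2, 1 mg/mL for HDAC3/6); inhibitor in DMSO preincubated 15 min at room temperature, then HDAC-Glo substrate/developer 30–45 min; luminescence, background-corrected against no-antibody wells; % activity vs DMSO control; at least two independent trials, mean ± standard error. Concentrations are final.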

The next assay has as its system HCT-116. The assay can be described thus: Growth inhibition of human HCT-116 cells incubated for 96 hrs by MTS assay. Format: functional.
Assay [3] has as its system Panel NCI-60 (60 carcinoma cell lines). The assay can be described thus: Growth inhibition of human NCI-60 cells assessed as cell growth at 10 uM. Format: functional. The settings on record: read-out: Activity. The gist of the method: (§3)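 NCI-60 human tumour cell line panel; initial single-dose screen at 10 μM, growth inhibition reported per cell line.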
The target in assay [4] is T3, Histone deacetylase 1 (Homo sapiens, UniProt Q13547). The assay can be described thus: Inhibition of recombinant HDAC1 (unknown origin) at 2 uM incubated for 15 mins before substrate addition and measured after 30 to 45 mins by HDAC-Glo substrate. The method, boiled down: as §2
Assay [5] addresses T4, Histone deacetylase 3 (Homo sapiens, UniProt O15379). Kind of assay: Inhibition of recombinant HDAC3 (unknown origin) at 2 uM incubated for 15 mins before substrate addition and measured after 30 to 45 mins by HDAC-Glo substrate. The gist of the method: as §2
The target of assay [6] is T2, Histone deacetylase 2. The assay can be described thus: Inhibition of recombinant HDAC2 (unknown origin) at 250 nM incubated for 15 mins before substrate addition and measured after 30 to 45 mins by HDAC-Glo substrate. The method, boiled down: as §2
Assay [7] addresses T1, Histone deacetylase (Homo sapiens). The assay can be described thus: Inhibition of HDAC in human HCT-116 cells assessed increase in global histone H3 lysine 9 acetylation at 10 nM incubated for 24 hrs by Western blot analysis. Format: cell-based. The method, boiled down:
as §1

The target in assay [8] is T3, Histone deacetylase 1. Kind of assay: Inhibition of recombinant HDAC1 (unknown origin) at 250 nM incubated for 15 mins before substrate addition and measured after 30 to 45 mins by HDAC-Glo substrate. The gist of the method: as §2
In assay [9] the target is T4, Histone deacetylase 3. The assay can be described thus: Inhibition of recombinant HDAC3 (unknown origin) at 250 nM incubated for 15 mins before substrate addition and measured after 30 to 45 mins by HDAC-Glo substrate. The method, boiled down:
as §2

In assay [10] the target is T3, Histone deacetylase 1. Kind of assay: Inhibition of recombinant HDAC1 (unknown origin) at 1 uM incubated for 15 mins before substrate addition and measured after 30 to 45 mins by HDAC-Glo substrate. The method, boiled down: as §2
For assay [11], the target named is T4, Histone deacetylase 3. The assay can be described thus: Inhibition of recombinant HDAC3 (unknown origin) at 1 uM incubated for 15 mins before substrate addition and measured after 30 to 45 mins by HDAC-Glo substrate. The method, boiled down:
as §2

Assay [12] deals with T2, Histone deacetylase 2. Kind of assay: Inhibition of recombinant HDAC2 (unknown origin) at 1 uM incubated for 15 mins before substrate addition and measured after 30 to 45 mins by HDAC-Glo substrate. The gist of the method:
as §2

The species entered for assay [13] is Homo sapiens. Kind of assay: Selectivity index, ratio of IC50 for recombinant HDAC6 (unknown origin) to IC50 for recombinant HDAC1 (unknown origin).
The species entered for assay [14] is Homo sapiens. The assay can be described thus: Selectivity index, ratio of IC50 for recombinant HDAC6 (unknown origin) to IC50 for recombinant HDAC3 (unknown origin).
Assay [15] concerns the target T2, Histone deacetylase 2. Kind of assay: Inhibition of recombinant HDAC2 (unknown origin)incubated for 15 mins before substrate addition and measured after 30 to 45 mins by HDAC-Glo substrate. The method, boiled down: as §2
In assay [16] the target is T4, Histone deacetylase 3. The assay can be described thus: Inhibition of recombinant HDAC3 (unknown origin)incubated for 15 mins before substrate addition and measured after 30 to 45 mins by HDAC-Glo substrate. The method, boiled down: as §2
Assay [17] addresses T3, Histone deacetylase 1. Kind of assay: Inhibition of recombinant HDAC1 (unknown origin) incubated for 15 mins before substrate addition and measured after 30 to 45 mins by HDAC-Glo substrate. The method, boiled down: as §2
For assay [18], the species on record is Homo sapiens. The assay can be described thus: Selectivity index, ratio of IC50 for recombinant HDAC6 (unknown origin) to IC50 for recombinant HDAC2 (unknown origin).
In assay [19] the test system is Panel NCI-60 (60 carcinoma cell lines). The assay can be described thus: Growth inhibition of human NCI-60 cells at 10 uM. It is filed as functional. The settings on record: read-out: GI. The gist of the method:
as §3

T3 sequence (Q13547 whole entry): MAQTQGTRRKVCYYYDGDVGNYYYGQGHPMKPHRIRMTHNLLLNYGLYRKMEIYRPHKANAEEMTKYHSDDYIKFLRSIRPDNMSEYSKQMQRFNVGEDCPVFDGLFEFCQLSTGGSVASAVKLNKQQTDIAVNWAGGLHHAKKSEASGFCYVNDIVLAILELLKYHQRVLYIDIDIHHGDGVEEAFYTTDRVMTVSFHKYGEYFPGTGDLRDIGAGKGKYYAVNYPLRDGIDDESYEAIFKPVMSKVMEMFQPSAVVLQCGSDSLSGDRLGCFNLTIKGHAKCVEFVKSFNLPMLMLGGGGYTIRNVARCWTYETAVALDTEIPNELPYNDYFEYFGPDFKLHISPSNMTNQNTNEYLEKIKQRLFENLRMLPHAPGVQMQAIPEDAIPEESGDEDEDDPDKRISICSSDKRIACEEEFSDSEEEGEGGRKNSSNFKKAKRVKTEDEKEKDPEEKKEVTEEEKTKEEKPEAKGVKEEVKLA
T2 sequence (Q92769 whole entry, canonical isoform): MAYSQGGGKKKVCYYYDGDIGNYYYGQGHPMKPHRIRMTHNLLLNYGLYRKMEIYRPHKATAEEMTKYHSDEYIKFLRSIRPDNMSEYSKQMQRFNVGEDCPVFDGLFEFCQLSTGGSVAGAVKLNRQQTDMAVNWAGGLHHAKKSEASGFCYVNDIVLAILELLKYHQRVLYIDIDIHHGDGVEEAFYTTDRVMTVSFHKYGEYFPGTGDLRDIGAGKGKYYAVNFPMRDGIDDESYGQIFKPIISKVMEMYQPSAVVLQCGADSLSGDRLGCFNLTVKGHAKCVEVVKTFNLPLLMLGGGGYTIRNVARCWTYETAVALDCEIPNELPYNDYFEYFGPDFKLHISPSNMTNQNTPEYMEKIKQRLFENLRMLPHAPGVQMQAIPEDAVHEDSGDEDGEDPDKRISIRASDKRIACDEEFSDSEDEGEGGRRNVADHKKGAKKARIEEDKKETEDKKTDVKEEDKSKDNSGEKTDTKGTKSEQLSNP
T4 sequence (O15379 whole entry): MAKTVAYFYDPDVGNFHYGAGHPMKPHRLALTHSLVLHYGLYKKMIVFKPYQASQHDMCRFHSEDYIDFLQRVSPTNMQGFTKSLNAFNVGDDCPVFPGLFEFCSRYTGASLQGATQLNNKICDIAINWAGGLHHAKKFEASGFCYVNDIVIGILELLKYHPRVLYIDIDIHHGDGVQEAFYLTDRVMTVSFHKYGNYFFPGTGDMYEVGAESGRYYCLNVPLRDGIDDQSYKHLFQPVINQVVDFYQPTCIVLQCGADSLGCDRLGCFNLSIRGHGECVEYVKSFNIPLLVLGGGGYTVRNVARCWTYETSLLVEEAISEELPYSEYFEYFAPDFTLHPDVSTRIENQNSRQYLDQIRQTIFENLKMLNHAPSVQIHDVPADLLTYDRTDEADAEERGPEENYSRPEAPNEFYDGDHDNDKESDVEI

As to `CCCCCCCC(=O)SCC/C=C/[C@@H]1CC(=O)NCc2cccc(n2)CN(Cc2cccc3ccccc23)CC(=O)N[C@@H](C(C)C)C(=O)O1`, in assay [1], the inhibition entry was “inactive”. The inhibition entry on Histone deacetylase 2 [2], on Histone deacetylase 1 [4] and on Histone deacetylase 3 [5] was “Active” each time. The compound further returned a GI50 in the assay with HCT-116 greater than 5000 nM. The growth at 10 µM in assay [3] was determined as 34.9%.
Regarding `CCCCCCCC(=O)SCC/C=C/[C@@H]1CC(=O)NCc2cccc(n2)CN(Cc2ccc(OC)cc2)CC(=O)N[C@@H](C(C)C)C(=O)O1`, the GI50 with HCT-116 was 4250 nM. Besides, in assay [3], the growth at 10 µM was determined as 5.41%. In addition, the inhibition result on Histone deacetylase 2 [6], on Histone deacetylase 1 [8] and at Histone deacetylase 3 [9] was “inactive” each time. Also, the “Increase in histone H3K9 acetylation (qualitative call)” value (shortened to “Increase in histone H3K9 acetylation”) in assay [7] is “Active”.
`CCCCCCCC(=O)SCC/C=C/[C@@H]1CC(=O)NCc2cccc(n2)CN(Cc2ccc(C(F)(F)F)cc2)CC(=O)N[C@@H](C(C)C)C(=O)O1` registered a concentration for 50% growth inhibition (GI50) in the assay on HCT-116 of 3200 nM. In addition, the inhibition result at Histone deacetylase 1 [10], at Histone deacetylase 3 [11] and at Histone deacetylase 2 [12] was “inactive” each time. Moreover, the growth at 10 µM in assay [3] came to 0.43%. The “Increase in histone H3K9 acetylation” value in [7] was “Active”.
`CCCCCCCC(=O)SCC/C=C/[C@@H]1CC(=O)NCc2cccc(n2)-c2cccc(n2)C(=O)N[C@@H](C(C)C)C(=O)O1`: the values for the Ratio IC50 in the assay filed under Homo sapiens [13], in the assay listed under Homo sapiens [14] and in the assay filed under Homo sapiens [18] were 619, 481 and 464, respectively. This compound also showed a concentration for 50% growth inhibition (GI50) in the assay with HCT-116 of 75 nM. In addition, the figures for the IC50 on Histone deacetylase 2 [15], at Histone deacetylase 3 [16] and at Histone deacetylase 1 [17] were 28 nM, 27 nM and 21 nM, respectively. Besides, the growth at 10 µM in assay [3] was -16.2%. The inhibition entry on Histone deacetylase 2 [6], on Histone deacetylase 1 [8] and on Histone deacetylase 3 [9] was “Active” each time. For the same compound, the “Increase in histone H3K9 acetylation” value in assay [7] is “Active”.
On to `CCCCCCCC(=O)SCC/C=C/[C@@H]1CC(=O)NCCOCCOCC(=O)N[C@@H](C(C)C)C(=O)O1`, for which the inhibition entry (in assay [1]; at Histone deacetylase 2 [2]; on Histone deacetylase 1 [4]; on Histone deacetylase 3 [5]) was “Active” each time. Moreover, growth in the assay with HCT-116 was halved (GI50) at 750 nM. Moreover, in [3], the growth at 10 µM is 38.6%. Also, in assay [19], the inhibition of growth at 10 µM came out at 60%.
`CCCCCCCC(=O)SCC/C=C/[C@@H]1CC(=O)NCc2nc(cs2)C2=N[C@@](C)(CS2)C(=O)N[C@@H](C(C)C)C(=O)O1` [LARGAZOLE]: the 50% growth inhibitory concentration (GI50) in the assay with HCT-116 turned out to be 65 nM. Also, the half-inhibitory concentration (IC50) at Histone deacetylase 2 [15] amounted to 64 nM; on Histone deacetylase 1 [17], 61 nM. Besides, the “Increase in histone H3K9 acetylation” value in [7] was “Active”. For the same compound, the inhibition of growth at 10 µM in assay [19] amounted to 60%.
On to `CCCCCCCC(=O)SCC/C=C/[C@@H]1CC(=O)NCc2cccc(n2)CN(Cc2ccc(Cl)cc2)CC(=O)N[C@@H](C(C)C)C(=O)O1`, for which the GI50 in the assay with HCT-116 came to 2670 nM. For the same compound, the growth at 10 µM in [3] is 1.42%. In addition, the inhibition entry on Histone deacetylase 2 [6], on Histone deacetylase 1 [8] and on Histone deacetylase 3 [9] was “inactive” each time. For the same compound, the “Increase in histone H3K9 acetylation” value in [7] is “Active”.
For the compound `CCCCCCCC(=O)SCC/C=C/[C@@H]1CC(=O)NCc2cccc(n2)CN(Cc2ccccc2)CC(=O)N[C@@H](C(C)C)C(=O)O1`, the GI50 in the assay with HCT-116 was greater than 5000 nM. In addition, in assay [3], the growth at 10 µM is -4.39%. The inhibition result at Histone deacetylase 2 [6], on Histone deacetylase 1 [8] and at Histone deacetylase 3 [9] was “inactive” throughout. Also, the “Increase in histone H3K9 acetylation” value in assay [7] is “Active”.
`CCCCCCCC(=O)SCC/C=C/[C@@H]1CC(=O)NCc2cccc(n2)CN(C)CC(=O)N[C@@H](C(C)C)C(=O)O1`: in assay [1], the inhibition result is “Active”. The GI50 in the assay with HCT-116 came to 800 nM. Moreover, the growth at 10 µM in assay [3] was 40.8%. In addition, the inhibition of growth at 10 µM in assay [19] turned out to be 60%.
